Assays:
[1] = system: Mus musculus; assay: Antiinflammatory activity in delayed type hypersensitivity mouse model assessed as inhibition of granuloma dry weight at 100 mg/kg, sc
[2] = system: Rattus norvegicus; assay: Antiresorptive activity in thyroidparathyroidectomized sc dosed rat assessed as inhibition of 1,25-dihydroxyvitamin D3-induced hypercalcemia; assay type: functional
Procedure, shortened: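 In vivo bone resorption was driven by 1,25-dihydroxyvitamin D3, which induced hypercalcemia in thyroparathyroidectomized (TPTX) rats. ED50 values for inhibition of resorption were determined following an earlier published method.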

[3] = system: Mus musculus; assay: Antiinflammatory activity in delayed type hypersensitivity mouse model assessed as inhibition of granuloma wet weight at 100 mg/kg, sc

Row | SMILES | inhibition in vivo at 100 mg/kg [1] [%] | ED50 [2] [mg/kg] | inhibition in vivo at 100 mg/kg [3] [%]
1 | N#CC(c1nc2ccccc2s1)C(c1ccc([N+](=O)[O-])cc1)C(P(=O)(O)O)P(=O)(O)O (stereo not drawn) | 38 | 0.095 | 50
2 | Cc1ccc(C(C(C#N)c2nc3ccccc3s2)C(P(=O)(O)O)P(=O)(O)O)cc1 (stereo not drawn) | 38 | 0.11 | 36
3 | CN(C)c1ccc(C(C2SC(=S)NC2=O)C(P(=O)(O)O)P(=O)(O)O)cc1 (stereo not drawn) | 55 | 0.07 | 52
4 | O=C1NC(=S)SC1C(c1ccccc1Cl)C(P(=O)(O)O)P(=O)(O)O (stereo not drawn) | 44 | 0.08 | 38
5 | O=P(O)(O)C(O)(Cc1cccnc1)P(=O)(O)O [RISEDRONIC ACID] | 44 |  | 48
6 | O=P(O)(O)C(/C(=C/c1ccccc1Cl)c1nc2ccccc2s1)P(=O)(O)O |  | 0.105 | 
7 | O=[N+]([O-])c1ccccc1/C=C(\c1nc2ccccc2s1)C(P(=O)(O)O)P(=O)(O)O | 11 | 0.135 | 8
8 | O=C1NC(=S)SC1C(c1ccccc1O)C(P(=O)(O)O)P(=O)(O)O (stereo not drawn) | 51 | 0.078 | 54
9 | O=P(O)(O)C(/C(=C/c1ccc(Cl)cc1)c1nc2ccccc2s1)P(=O)(O)O |  | 0.118 | 
10 | CN(C)c1ccc(C(C(C#N)c2nc3ccccc3s2)C(P(=O)(O)O)P(=O)(O)O)cc1 (stereo not drawn) | 58 | 0.08 | 53
11 | N#CC(c1nc2ccccc2s1)C(c1ccc(Cl)cc1)C(P(=O)(O)O)P(=O)(O)O (stereo not drawn) | 53 | 0.09 | 52
12 | O=[N+]([O-])c1ccc(/C=C(\c2nc3ccccc3s2)C(P(=O)(O)O)P(=O)(O)O)cc1 | 10 | 0.115 | 8
13 | O=C1NC(=S)SC1C(c1ccccc1[N+](=O)[O-])C(P(=O)(O)O)P(=O)(O)O (stereo not drawn) | 46 | 0.088 | 42
14 | O=C1NC(=S)SC1C(c1ccccc1)C(P(=O)(O)O)P(=O)(O)O (stereo not drawn) | 39 | 0.077 | 46
15 | O=C1NC(=S)SC1C(c1ccc([N+](=O)[O-])cc1)C(P(=O)(O)O)P(=O)(O)O (stereo not drawn) | 46 | 0.085 | 43
16 | N#CC(c1nc2ccccc2s1)C(c1ccccc1Cl)C(P(=O)(O)O)P(=O)(O)O (stereo not drawn) | 41 | 0.09 | 50
17 | NCCC(O)(P(=O)(O)O)P(=O)(O)O [PAMIDRONIC ACID] |  | 0.085 | 
18 | N#CC(c1nc2ccccc2s1)C(c1ccccc1[N+](=O)[O-])C(P(=O)(O)O)P(=O)(O)O (stereo not drawn) | 51 | 0.105 | 48
19 | CN(C)c1ccc(/C=C(\c2nc3ccccc3s2)C(P(=O)(O)O)P(=O)(O)O)cc1 | 19 | 0.11 | 14
20 | Cc1ccc(/C=C(\c2nc3ccccc3s2)C(P(=O)(O)O)P(=O)(O)O)cc1 | 13 | 0.125 | 6
